For assay [1], the system named is Candida albicans. In words: Antifungal activity against Candida albicans isolate 17 grown in RPMI 1640 medium incubated for 24 hrs by microdilution method. In kind it is functional. As to conditions: isolate 17, 24 h. The method, boiled down:
(§1)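 C. albicans standard strain SC5314 and clinical isolates g5 and 17# tested by broth microdilution in YNB or RPMI 1640 medium. Plates incubated at 35 °C for up to 72 h, with visual readings taken at 24 h. MIC taken as the lowest concentration preventing visible growth.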
On the technique in general: In broth dilution the organism is exposed to a series of concentrations in liquid medium.

Assay [2] deals with Ceratobasidium cereale. Description: Antifungal activity against Rhizoctonia cerealis assessed as reduction in growth at 50 mg/l by mycelium growth rate method relative to control. Format: functional. The procedure, abridged:
(§2)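 Mycelium growth rate method against S. sclerotiorum, P. capsici, P. piricola, R. cerealis, W. anthracnose and R. bakanae. Each compound tested at 50 mg/L, with chlorothalonil and PTB as controls. Relative inhibitory ratio (%) calculated from mycelial growth.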

The test system of assay [3] is Candida albicans. Description: Antifungal activity against Candida albicans SC5314 grown in RPMI 1640 medium incubated for 24 hrs by microdilution method. As to conditions: SC5314, 24 h. Format: functional. The method, boiled down:
as §1

The subject of assay [4] is Candida albicans. Description: Inhibition of Candida albicans AHAS catalytic subunit at 10 uM using pyruvate as substrate measured after 30 mins by colorimetric method relative to control. The method, boiled down: (§3)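 Colorimetric assay in 50 mM potassium phosphate pH 7.0 with 50 mM pyruvate, 1 mM thiamine diphosphate, 10 mM MgCl2 and 10 μM FAD. Incubated 30 min at 37 °C for plant AHAS and 30 °C for fungal AHAS. Acetolactate formed was then quantified.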

For assay [5], the system named is Candida albicans. Description: Inhibition of Candida albicans AHAS catalytic subunit at 100 uM using pyruvate as substrate measured after 30 mins by colorimetric method relative to control. The method, boiled down: as §3
The subject of assay [6] is Candida albicans. Description: Antifungal activity against Candida albicans isolate g5 grown in RPMI 1640 medium incubated for 24 hrs by microdilution method. In kind it is functional. As to conditions: isolate g5, 24 h. The method, boiled down:
as §1

Assay [7] has as its system Candida albicans. Description: Antifungal activity against Candida albicans SC5314 grown in YNB medium incubated for 24 hrs by microdilution method. In kind it is functional. As to conditions: SC5314, 24 h. The method, boiled down:
as §1

For assay [8], the system named is Candida albicans. Description: Antifungal activity against Candida albicans isolate 17 grown in YNB medium incubated for 24 hrs by microdilution method. As to conditions: isolate 17, 24 h. In kind it is functional. The procedure, abridged:
as §1

Assay [9] deals with Candida albicans. In words: Antifungal activity against Candida albicans isolate g5 grown in YNB medium incubated for 24 hrs by microdilution method. In kind it is functional. Particulars: isolate g5, 24 h. The method, boiled down: as §1
The test system of assay [10] is Arabidopsis thaliana. Description: Inhibition of Arabidopsis thaliana AHAS catalytic subunit using pyruvate as substrate at 100 uM measured after 30 mins by colorimetric method relative to control. The procedure, abridged:
as §3

Assay [11] relates to Arabidopsis thaliana. Description: Inhibition of Arabidopsis thaliana AHAS catalytic subunit using pyruvate as substrate at 10 uM measured after 30 mins by colorimetric method relative to control. The method, boiled down:
as §3

The test system of assay [12] is Brassica rapa subsp. oleifera. Description: Herbicidal activity against Brassica campestris L assessed as inhibition of rape root growth at 100 mg/l root growth incubated for 48 hrs relative to control. Format: functional. The procedure, abridged: (§4)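 Rape seeds soaked in distilled water for 4 h, then placed on filter paper wetted with inhibitor solution, 15 seeds per 6-cm dish. Germinated in the dark at 28 °C for 48 h. Mean length of 10 roots per plate measured.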

For assay [13], the system named is Brassica rapa subsp. oleifera. Description: Herbicidal activity against Brassica campestris L assessed as inhibition of rape root growth at 10 mg/l root growth incubated for 48 hrs relative to control. In kind it is functional. The procedure, abridged:
as §4

Another assay deals with Sclerotinia sclerotiorum. In words: Antifungal activity against Sclerotinia sclerotiorum assessed as reduction in growth at 50 mg/l by mycelium growth rate method relative to control. In kind it is functional. The method, boiled down:
as §2

The test system of the next assay is Phytophthora capsici. In words: Antifungal activity against Phytophthora capsici assessed as reduction in growth at 50 mg/l by mycelium growth rate method relative to control. Format: functional. The procedure, abridged:
as §2

Assay [14] deals with Botryosphaeria berengeriana. In words: Antifungal activity against Physalospora pyricola assessed as reduction in growth at 50 mg/l by mycelium growth rate method relative to control. In kind it is functional. The procedure, abridged:
as §2

A further assay relates to Colletotrichum. In words: Antifungal activity against Colletotrichum (W. anthracnose) assessed as reduction in growth at 50 mg/l by mycelium growth rate method relative to control. In kind it is functional. The method, boiled down: as §2
For the next assay, the system named is Fusarium fujikuroi. In words: Antifungal activity against Gibberella fujikuroi assessed as reduction in growth at 50 mg/l by mycelium growth rate method relative to control. Format: functional. The procedure, abridged:
as §2

Assay [15] relates to Ceratobasidium cereale. Description: Antifungal activity against Rhizoctonia cerealis assessed as reduction in growth mycelium growth rate method relative to control. Format: functional, organism-based. The procedure, abridged:
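EC50 against R. cerealis derived from mycelium growth-rate inhibition over a concentration series, using a probit fit: Probit = m(log10[I] − log10[EC50]) + 5.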

The test system of the next assay is Mythimna separata. In words: Insecticidal activity against Mythimna separata assessed as larval mortality at 600 mg/l by leaf-dip method. In kind it is functional.
Assay [16] has as its system Tobacco mosaic virus. In words: Antiviral activity against Tobacco mosaic virus inoculated in Nicotiana tabacum leaves assessed as passivation by measuring local lesion numbers at 500 mg/l pre-incubated with virus for 30 mins followed by inoculation and measured up to 4 days. In kind it is functional. The method, boiled down: (§5)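 Passivation assay: TMV mixed with an equal volume of compound solution for 30 min, then rubbed onto the left half of N. tabacum L. leaves. The right half received virus mixed with solvent as control. Local lesions counted 3–4 days after inoculation. Compounds tested at 500 or 100 mg/L.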

Assay [17] has as its system Tobacco mosaic virus. In words: Antiviral activity against Tobacco mosaic virus inoculated in Nicotiana tabacum leaves assessed as passivation by measuring local lesion numbers at 100 mg/l pre-incubated with virus for 30 mins followed by inoculation and measured up to 4 days. Format: functional. The procedure, abridged:
as §5

The subject of assay [18] is Severe acute respiratory syndrome-related coronavirus. In words: Inhibition of SARS coronavirus M protease using AVLQSGFRKK as substrate at 20 uM by FRET assay relative to control. The procedure, abridged: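 Purified SARS-CoV Mpro assayed by FRET. Protein, compound and substrate were preheated at 37 °C and oscillated. Fluorescence (ex 320/em 405 nm) was read every 5 s for 200 reads.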

The structures appear in SMILES notation. Values after ≈ are worked out from the molar mass of the structure shown. Active and inactive are the calls of the source. The calls are words filed in the database; no cut-off is given here.

For `COc1cc(OC)nc(Sc2ccc(C(=O)O)cc2Br)n1`, the MIC (as a rule, the lowest concentration found to suppress growth) against Candida albicans [1] is greater than 100 µg/mL; with Candida albicans [3], greater than 100 µg/mL; with Candida albicans [6], greater than 100 µg/mL; against Candida albicans [7], 25 µg/mL (≈ 67.3 µM); against Candida albicans [8] it was 12.5 µg/mL (≈ 33.7 µM); against Candida albicans [9], 25 µg/mL (≈ 67.3 µM). In addition, the inhibition (commonly the relative decrease from the control value, in per cent) at 50 µg/mL in the assay with Ceratobasidium cereale [2] was found to be 96.4%; with Sclerotinia sclerotiorum, 50%; with Phytophthora capsici, 42.7%; in assay [14], 51.6%; with Colletotrichum, 45.2%; in the assay on Fusarium fujikuroi, 39.4%. Moreover, the inhibition is 70.7% with Candida albicans [4]; 94.6% with Candida albicans [5]; 100% in the assay on Arabidopsis thaliana [10]; 48.9% in the assay with Arabidopsis thaliana [11]; 0% in assay [18]. Also, the “inhibition (INH)” value in assay [12] stood at 26.4%; in assay [13], 0%. Also, the EC50 (as a rule, the midpoint of the concentration-response curve) in the assay on Ceratobasidium cereale [15] stood at 11.4 µg/mL (≈ 30.7 µM). In the assay with Mythimna separata, the mortality (commonly the share of the test organisms that died) at 600 µg/mL worked out at 50%. For the same compound, in the assay on Tobacco mosaic virus [16], the inhibition at 500 µg/mL was 0%. Besides, the inhibition result in the assay with Tobacco mosaic virus [17] is “inactive”.
For `COc1cc(OC)nc(Sc2ccc(C(=O)O)cc2Cl)n1`, the MIC against Candida albicans [1], in the assay on Candida albicans [3], with Candida albicans [6], against Candida albicans [7], against Candida albicans [8] and against Candida albicans [9] was greater than 100 µg/mL each time. Besides, the inhibition at 50 µg/mL with Ceratobasidium cereale [2] is 89.3%; with Sclerotinia sclerotiorum, 83.3%; with Phytophthora capsici, 41.7%; in [14] it was 76.6%; with Colletotrichum, 28.6%; in the assay on Fusarium fujikuroi, 60.6%. The inhibition in the assay with Candida albicans [4] is 62.3%; with Candida albicans [5], 85%; in the assay on Arabidopsis thaliana [10] it was 100%; with Arabidopsis thaliana [11], 31.4%; in assay [18], 0%. For the same compound, the figures for the “inhibition (INH)” value in [12] and in [13] were 73.4% and 30.6%, respectively. The EC50 with Ceratobasidium cereale [15] was found to be 9.2 µg/mL (≈ 28.2 µM). Also, in the assay with Mythimna separata, the mortality at 600 µg/mL turned out to be 50%. Besides, the inhibition at 500 µg/mL with Tobacco mosaic virus [16] is 0%. In addition, in the assay on Tobacco mosaic virus [17], the inhibition result was “inactive”.
Take `COc1cc(OC)nc(Sc2ccc(Cl)cc2C(=O)O)n1`: the MIC in the assay on Candida albicans [1], against Candida albicans [3], in the assay on Candida albicans [6], with Candida albicans [7], in the assay on Candida albicans [8] and against Candida albicans [9] was greater than 100 µg/mL in each case. Also, the inhibition at 50 µg/mL was determined as 89.3% in the assay with Ceratobasidium cereale [2]; 63.9% with Sclerotinia sclerotiorum; 41.7% in the assay with Phytophthora capsici; 40.6% in [14]; 52.4% in the assay with Colletotrichum; 48.5% in the assay on Fusarium fujikuroi. Moreover, the inhibition in the assay with Candida albicans [4] is 80.6%; with Candida albicans [5], 96.6%; in the assay on Arabidopsis thaliana [10] it was 100%; with Arabidopsis thaliana [11], 34%; in assay [18] it was 4.6%. In addition, the “inhibition (INH)” value in assay [12] is recorded as 54.5%; in [13] it was 0%. For the same compound, the EC50 with Ceratobasidium cereale [15] is 14.1 µg/mL (≈ 43.2 µM). For the same compound, the mortality at 600 µg/mL in the assay on Mythimna separata is 5%. For the same compound, the inhibition at 500 µg/mL with Tobacco mosaic virus [16] worked out at 0%. The inhibition result with Tobacco mosaic virus [17] was “inactive”.
Regarding `COc1nc(OC)nc(Sc2ccc(C#N)cc2Br)n1`, the MIC against Candida albicans [1], with Candida albicans [3], against Candida albicans [6], against Candida albicans [7], against Candida albicans [8] and with Candida albicans [9] was greater than 100 µg/mL throughout. Also, the inhibition at 50 µg/mL in the assay with Ceratobasidium cereale [2] was determined as 94%; in the assay on Sclerotinia sclerotiorum, 13.9%; with Phytophthora capsici, 8.3%; in [14], 56.3%; in the assay on Colletotrichum, 19%; in the assay on Fusarium fujikuroi, 51.5%. For the same compound, the inhibition is 32.1% with Candida albicans [4]; 68.6% in the assay with Candida albicans [5]; 98.3% in the assay with Arabidopsis thaliana [10]; 53.1% in the assay on Arabidopsis thaliana [11]; 39.3% in [18]. Also, the “inhibition (INH)” value worked out at 25% in assay [12] and 0% in [13]. Also, in the assay with Ceratobasidium cereale [15], the concentration giving a half-maximal response (EC50) was 12.4 µg/mL (≈ 35.1 µM). In the assay on Mythimna separata, the mortality at 600 µg/mL worked out at 30%. In the assay on Tobacco mosaic virus [16], the inhibition at 500 µg/mL was 0%. The inhibition entry with Tobacco mosaic virus [17] is “inactive”.

Source of the values: ChEMBL document CHEMBL4390648, “Chemical synthesis, crystal structure, versatile evaluation of their biological activities and molecular simulations of novel pyrithiobac derivatives” (Eur J Med Chem, 2019).
